Measured values as given in ChEMBL document CHEMBL1146334, “3D-Quantitative structure-activity relationships of synthetic antileishmanial ring-substituted ether phospholipids” (Bioorg Med Chem, 2007).

What was measured:
[1] = Toxicity against red blood cells assessed as hemolytic activity; type: cell-based, Erythrocyte; conditions: human
Method in brief: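 Human red cells from EDTA blood of healthy volunteers were washed thrice in PBS and mixed 1:1 with compound in PBS, 100 to 6.25, for 1 h at 37 °C. After centrifugation at 800g for 10 min, supernatant absorbance was read at 550 nm against 625 nm. % hemolysis = (A − A0)/(Amax − A0) × 100, with PBS as background and water as 100%. HC50 is the concentration giving 50% hemolysis.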

[2] = tested on: Leishmania infantum; test: Antileishmanial activity against Leishmania infantum LEM235 by MTT assay; type: functional, organism-based
[3] = tested on: Leishmania donovani; test: Antileishmanial activity against Leishmania donovani LEM703 by MTT assay; type: functional, organism-based
[4] = tested on: THP-1; test: Cytotoxicity against human THP1 cells after 72 hrs; type: functional, cell-based; conditions: THP-1, 72 h
Method in brief: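 THP1 cells at 1 × 10^6 cells/ml were exposed to test concentrations of 50 to 156 for 72 h. About 4 × 10^6 cells were then stained with PI (10 µg/ml) and SYBR-14 (0.1 mg/ml) in HEPES/NaCl/BSA buffer, pH 7.4, for 30 min at 37 °C. Flow cytometry used 488 nm excitation, analysed at least 10,000 cells, excluded autofluorescence and debris, and each experiment was repeated twice.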

Structure (SMILES): CCCCCCCCCCCCCCCC=C1CCC(OCCOP(=O)([O-])OCC[N+]2(C)CCCCC2)CC1 (stereo not given)
- HC50 [1]: > 100 µM
- IC50 [2]: 6.5 µM
- IC50 [3]: 22 µM
- IC50 [4]: 25.7 µM

Structure (SMILES): C[N+]1(CCOP(=O)([O-])OCCCCCCCCCCC=C2CCCCC2)CCOCC1
- IC50 [2]: 22.8 µM
- IC50 [3]: 8.25 µM

Structure (SMILES): C[N+]1(CCOP(=O)([O-])OCCOC2CCCCC2)CCOCC1
- IC50 [2]: > 100 µM
- IC50 [3]: > 100 µM

Structure (SMILES): C[N+]1(CCOP(=O)([O-])OCCCCCCCCCCC=C2CCCCC2)CCCCC1
- HC50 [1]: > 100 µM
- IC50 [2]: 47.6 µM
- IC50 [3]: 8.7 µM

Structure (SMILES): C[N+]1(CCOP(=O)([O-])OCCCCCCCCCCC=C2C3CC4CC(C3)CC2C4)CCCCC1
- HC50 [1]: > 100 µM
- IC50 [2]: 22.6 µM
- IC50 [3]: 5.41 µM
- IC50 [4]: 169 µM

Structure (SMILES): C[N+](C)(C)CCOP(=O)([O-])OCCCCCCCCCCCC1CCCCC1
- HC50 [1]: > 100 µM
- IC50 [2]: 8.4 µM
- IC50 [3]: 10.3 µM
- IC50 [4]: 35.5 µM

Structure (SMILES): CCCCCCCCCCCC=C1CCC(OCCOP(=O)([O-])OCC[N+]2(C)CCCCC2)CC1 (stereo not given)
- IC50 [2]: 23.1 µM
- IC50 [3]: 22 µM

Structure (SMILES): C[N+](C)(C)CCOP(=O)([O-])OCCOC1CCCCC1
- IC50 [2]: > 100 µM
- IC50 [3]: > 100 µM

Structure (SMILES): C[N+]1(CCOP(=O)([O-])OCCCCCCCCCCC=C2C3CC4CC(C3)CC2C4)CCOCC1
- HC50 [1]: > 100 µM
- IC50 [2]: 6.64 µM
- IC50 [3]: 5.09 µM
- IC50 [4]: 37.4 µM

Structure (SMILES): C[N+](C)(C)CCOP(=O)([O-])OCCCCC=C1CCCCC1
- IC50 [2]: > 100 µM
- IC50 [3]: > 100 µM

Structure (SMILES): CCCCCCCCCCCC=C1CCC(OCCOP(=O)([O-])OCC[N+](C)(C)C)CC1 (stereo not given)
- HC50 [1]: 40.6 µM
- IC50 [2]: 3.25 µM
- IC50 [3]: 7.08 µM
- IC50 [4]: 26 µM

Structure (SMILES): CCCCCCCCCCCCCC=C1CCC(OCCOP(=O)([O-])OCC[N+](C)(C)C)CC1 (stereo not given)
- HC50 [1]: > 100 µM
- IC50 [2]: 5.25 µM
- IC50 [3]: 3.91 µM
- IC50 [4]: 20.2 µM

Structure (SMILES): C[N+]1(CCOP(=O)([O-])OCCCCC=C2CCCCC2)CCOCC1
- IC50 [2]: > 100 µM
- IC50 [3]: > 100 µM

Structure (SMILES): CCCCCCCCCCCC=C1CCC(OCCOP(=O)([O-])OCC[N+]2(C)CCOCC2)CC1 (stereo not given)
- HC50 [1]: > 100 µM
- IC50 [2]: 16.5 µM
- IC50 [3]: 50.7 µM

Structure (SMILES): C[N+](C)(C)CCOP(=O)([O-])OCCCCCCCCCCC=C1CCCCC1
- HC50 [1]: 68.3 µM
- IC50 [2]: 5.2 µM
- IC50 [3]: 2.4 µM
- IC50 [4]: 31.3 µM

Structure (SMILES): CCCCCCCCCCCCCCCC=C1CCC(OCCOP(=O)([O-])OCC[N+](C)(C)C)CC1 (stereo not given)
- HC50 [1]: > 100 µM
- IC50 [2]: 21.2 µM
- IC50 [3]: 45.1 µM

Structure (SMILES): C[N+]1(CCOP(=O)([O-])OCCCCC=C2CCCCC2)CCCCC1
- IC50 [2]: > 100 µM
- IC50 [3]: > 100 µM

Structure (SMILES): C[N+]1(CCOP(=O)([O-])OCCCCC=C2C3CC4CC(C3)CC2C4)CCCCC1
- IC50 [2]: > 100 µM
- IC50 [3]: > 100 µM

Structure (SMILES): C[N+](C)(C)CCOP(=O)([O-])OCCCCCCCCCCC=C1C2CC3CC(C2)CC1C3
- HC50 [1]: > 100 µM
- IC50 [2]: 6.75 µM
- IC50 [3]: 3.16 µM
- IC50 [4]: 59.5 µM

Structure (SMILES): CCCCCCCCCCCCCCCC=C1CCC(OCCOP(=O)([O-])OCC[N+]2(C)CCOCC2)CC1 (stereo not given)
- HC50 [1]: > 100 µM
- IC50 [2]: 3.7 µM
- IC50 [3]: 16.2 µM
- IC50 [4]: 18.9 µM

Structure (SMILES): CCCCCCCCCCCCCC=C1CCC(OCCOP(=O)([O-])OCC[N+]2(C)CCOCC2)CC1 (stereo not given)
- HC50 [1]: 58.8 µM
- IC50 [2]: 15.5 µM
- IC50 [3]: 38.6 µM
- IC50 [4]: 20.4 µM

Structure (SMILES): C[N+](C)(C)C1CCCC1OP(=O)([O-])OCCCCCCCCCCC=C1C2CC3CC(C2)CC1C3 (stereo not given)
- HC50 [1]: > 100 µM
- IC50 [2]: 38 µM
- IC50 [3]: 3.92 µM
- IC50 [4]: 75 µM

Structure (SMILES): C[N+](C)(C)C1CCCC1OP(=O)([O-])OCCCCCCCCCCC=C1CCCCC1 (stereo not given)
- HC50 [1]: 76.3 µM
- IC50 [2]: > 100 µM
- IC50 [3]: 8.56 µM
- IC50 [4]: 30.7 µM

Structure (SMILES): C[N+](C)(C)CCOP(=O)([O-])OCCCCCC1C2CC3CC(C2)CC1C3 (stereo not given)
- HC50 [1]: > 100 µM
- IC50 [2]: > 100 µM
- IC50 [3]: 4.02 µM
- IC50 [4]: 59.5 µM

Structure (SMILES): C[N+](C)(C)CCOP(=O)([O-])OCCCCCCCCCCCC1C2CC3CC(C2)CC1C3 (stereo not given)
- HC50 [1]: > 100 µM
- IC50 [2]: 5.97 µM
- IC50 [3]: 2.88 µM
- IC50 [4]: 169 µM

Structure (SMILES): C[N+](C)(C)C1CCCCC1OP(=O)([O-])OCCCCCCCCCCC=C1CCCCC1 (stereo not given)
- HC50 [1]: 59.8 µM
- IC50 [2]: > 100 µM
- IC50 [3]: 26.3 µM

Structure (SMILES): CCCCCCCCCCCCCC=C1CCC(OCCOP(=O)([O-])OCC[N+]2(C)CCCCC2)CC1 (stereo not given)
- HC50 [1]: > 100 µM
- IC50 [2]: 11.4 µM
- IC50 [3]: 29.7 µM
- IC50 [4]: 65 µM

Structure (SMILES): C[N+]1(CCOP(=O)([O-])OCCOC2CCCCC2)CCCCC1
- IC50 [2]: > 100 µM
- IC50 [3]: > 100 µM

Structure (SMILES): C[N+]1(CCOP(=O)([O-])OCCCCC=C2C3CC4CC(C3)CC2C4)CCOCC1
- IC50 [2]: > 100 µM
- IC50 [3]: 46.9 µM

Structure (SMILES): C[N+](C)(C)C1CCCCC1OP(=O)([O-])OCCCCCCCCCCC=C1C2CC3CC(C2)CC1C3 (stereo not given)
- HC50 [1]: 66.6 µM
- IC50 [2]: > 100 µM
- IC50 [3]: 16.6 µM
- IC50 [4]: 39.7 µM

Structure (SMILES): CCCCCCCCCCCCC1CCC(OCCOP(=O)([O-])OCC[N+](C)(C)C)CC1 (stereo not given)
- HC50 [1]: 75.7 µM
- IC50 [2]: 5.65 µM
- IC50 [3]: 9.49 µM
- IC50 [4]: 22.2 µM

Structure (SMILES): C[N+](C)(C)CCOP(=O)([O-])OCCCCC=C1C2CC3CC(C2)CC1C3
- HC50 [1]: > 100 µM
- IC50 [2]: > 100 µM
- IC50 [3]: 4.99 µM
- IC50 [4]: > 500 µM

Structure (SMILES): CCCCCCCCCCCCCCCCOP(=O)([O-])OCC[N+](C)(C)C [MILTEFOSINE]
- HC50 [1]: 38.3 µM
